For data set [1], the target named is Kynurenine 3-monooxygenase (Homo sapiens, UniProt O15229). In words: Inhibition of KMO (unknown origin).
Data set [2] in a line: Half life in simulated gastric fluid of pH 1.2 at 10 uM after 2 and 4 hrs by LC-UV analysis. The class given is ADME. The procedure, abridged:
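Compound at 10 µM was shaken at about 25 °C in simulated gastric fluid (2 g/L NaCl, 3.2 g/L pepsin, 0.7% HCl, pH 1.2) and in pepsin-free gastric buffer. Aliquots were taken at 0, 2 and 4 h, diluted into DMSO, and analysed immediately by LC-UV at 254 nm.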

Data set [3] in a line: AUC(infinity) in C57BL/6N mouse at 5 mg/kg, iv administered as single dose containing <0.4% Ro-61-8048 by LC-MS/MS analysis. Also noted: time infinity, dose 5 mg/kg, route intravenous. The format is ADME, organism-based. To be noted: plasma. The procedure, abridged:
(§1)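 Single intravenous bolus of 5 mg/kg to male C57BL/6N mice, given as a filtered 1 mg/mL solution in DMSO:PEG400:water 10:50:40 (v/v). Plasma was extracted in acidified acetonitrile with diclofenac as internal standard and analysed by UPLC-MS/MS. Non-compartmental analysis used mean concentrations (n=3 per time point), with C0 back-extrapolated from the first two samples. AUCinf = AUClast + Ct/kel.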

The test system of data set [4] is Mus musculus. The experiment in a line: AUC(infinity) in C57BL/6N mouse at 10 mg/kg, po administered via gavage containing <0.4% Ro-61-8048 by LC-MS/MS analysis. The format is ADME, organism-based, Plasma. Also noted: time infinity, dose 10 mg/kg, route oral. To be noted: in vivo. In a few lines: (§2)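 Male C57BL/6N mice were dosed by oral gavage at 10 mL/kg with a fine suspension in 10% hydroxypropyl-β-cyclodextrin in 50 mM phosphate buffer, pH 7. Plasma was taken at non-serial time points (n=3 per time point), extracted with 0.1% formic acid in acetonitrile containing diclofenac as internal standard, and quantified by UPLC-MS/MS. Composite non-compartmental parameters came from mean concentrations; AUClast by linear trapezoid, kel from at least three terminal points.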

The test system of a further data set is Liver. The experiment in a line: Metabolic stability in mouse liver microsomes assessed as intrinsic clearance at 1 uM after 5 to 40 mins by LC-MS/MS analysis.
Data set [5] relates to Mus musculus. The experiment in a line: Dose normalised AUC in C57BL/6N mouse at 10 mg/kg, po administered via gavage containing <0.4% Ro-61-8048 by LC-MS/MS analysis. The format is ADME, organism-based. The arrangement: dose 10 mg/kg, route oral. To be noted: in vivo. The procedure, abridged:
as §2

Data set [6] has as its system Mus musculus. The experiment in a line: Dose normalised AUC in C57BL/6N mouse at 5 mg/kg, iv administered as single dose containing <0.4% Ro-61-8048 by LC-MS/MS analysis. The class given is ADME, organism-based. The arrangement: dose 5 mg/kg, route intravenous. The conditions noted are these: in vivo. The procedure, abridged: as §1
Data set [7] is described as follows: Cmax in mouse at 10 mg/kg, po. The class given is ADME, organism-based. Also noted: dose 10 mg/kg, route oral. To be noted: in vivo.
Data set [8] in a line: Metabolic stability in mouse blood assessed as half life at 5 uM by LC-MS/MS analysis. The class given is ADME, tissue-based.
Data set [9] can be described thus: Plasma clearance in C57BL/6N mouse at 5 mg/kg, iv administered as single dose containing <0.4% Ro-61-8048 by LC-MS/MS analysis. The class given is ADME, organism-based. Also noted: dose 5 mg/kg, route intravenous. In a few lines: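 Male C57BL/6N mice given 5 mg/kg iv bolus (1 mg/mL, DMSO:PEG400:water 10:50:40, filtered); dosed material carried Ro-61-8048 as impurity, which was also quantified in plasma. LC-MS/MS after acetonitrile/formic acid extraction; composite non-compartmental analysis of mean concentrations (n=3 per time point), C0 back-extrapolated, kel from ≥3 terminal points.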

The nature of data set [10]: Cmax in R6/2 mouse at 7.5 mg/kg/day, po. The class given is ADME, organism-based. The arrangement: dose 7.5 mg/kg/day, route oral. To be noted: in vivo.
Data set [11] in a line: Volume of distribution at steady state in C57BL/6N mouse at 5 mg/kg, iv administered as single dose by LC-MS/MS analysis. Also noted: dose 5 mg/kg, route intravenous. The format is ADME, organism-based. To be noted: in vivo, read-out: Vdss. The procedure, abridged:
(§3)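 Male C57BL/6N mice given 5 mg/kg iv bolus as 1 mg/mL filtered solution in DMSO:PEG400:water 10:50:40. Plasma extracted with acidified acetonitrile (diclofenac IS), analysed by LC-MS/MS. Composite non-compartmental parameters from mean concentrations (n=3 per time point); C0 back-extrapolated from first two points; kel from at least last three concentrations.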

Data set [12] in a line: Cmax in C57BL/6N mouse at 0.05 mg/kg, po administered via gavage by LC-MS/MS analysis. The class given is ADME, organism-based. Also noted: dose 0.05 mg/kg, route oral. The conditions noted are these: in vivo. In a few lines: as §2
A short description of data set [13]: AUClast in C57BL/6N mouse at 0.05 mg/kg, po administered via gavage by LC-MS/MS analysis. The format is ADME, organism-based. Also noted: time 0 - last, dose 0.05 mg/kg, route oral. The conditions noted are these: plasma. The procedure, abridged: as §2
The nature of data set [14]: Half life in C57BL/6N mouse at 0.05 mg/kg, po administered via gavage by LC-MS/MS analysis. The arrangement: dose 0.05 mg/kg, route oral. To be noted: in vivo. The class given is ADME, organism-based. The procedure, abridged: as §2
The nature of data set [15]: Plasma protein binding in rat at 5 and 20 uM for 6 hrs by LC-MS/MS analysis. The class given is ADME, cell-free. The conditions noted are these: read-out: PPB. The procedure, abridged: (§4)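 Equilibrium dialysis: plasma fortified in triplicate (5 and 20 µM rat and mouse; 10 µM human) on donor side, PBS on receiver side; 37°C, 200 rpm, 6 h; both sides by LC-MS/MS.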
Data set [16] has as its target Kynurenine 3-monooxygenase (Mus musculus, UniProt Q91WN4). The experiment in a line: Inhibition of C57BL/6J mouse KMO assessed as 3-hydroxykynurenine formation preincubated for 5 mins using 100 uM kynurenine as substrate by LC-MS/MS analysis in presence of 3 mg/ml plasma protein. The procedure, abridged:
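Liver mitochondrial KMO (mouse C57 BL/6J or human), 0.3 mg protein/mL in 100 mM potassium phosphate pH 7.4, 200 µM NADPH, NADPH-regenerating system, plus 3 mg/mL plasma protein. Compound pre-incubated 5 min at 25°C; 100 µM kynurenine started reaction for 40 min (mouse) or 60 min (human); TCA stop; 3-hydroxykynurenine by LC-MS/MS. IC50 from 8-point 3-fold series, triplicates, n≥2.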

The test system of data set [17] is Mus musculus. In words: Dose normalised Cmax in C57BL/6N mouse at 0.05 mg/kg, po administered via gavage by LC-MS/MS analysis. The format is ADME, organism-based. The arrangement: dose 0.05 mg/kg, route oral. The conditions noted are these: in vivo. The procedure, abridged: as §2
Data set [18] is described as follows: Plasma clearance in C57BL/6N mouse at 5 mg/kg, iv administered as single dose by LC-MS/MS analysis. The class given is ADME, organism-based. Also noted: dose 5 mg/kg, route intravenous. The procedure, abridged:
as §3

Data set [19] can be described thus: AUC(infinity) in C57BL/6N mouse at 5 mg/kg, iv administered as single dose by LC-MS/MS analysis. The format is ADME, organism-based. The conditions noted are these: plasma. The arrangement: time infinity, dose 5 mg/kg, route intravenous. The procedure, abridged:
as §1

Data set [20] is described as follows: Plasma protein binding in mouse at 5 and 20 uM for 6 hrs by LC-MS/MS analysis. The class given is ADME, cell-free. The conditions noted are these: read-out: PPB. In a few lines:
as §4

Kynurenine 3-monooxygenase (Homo sapiens, UniProt O15229), sequence (O15229 whole entry): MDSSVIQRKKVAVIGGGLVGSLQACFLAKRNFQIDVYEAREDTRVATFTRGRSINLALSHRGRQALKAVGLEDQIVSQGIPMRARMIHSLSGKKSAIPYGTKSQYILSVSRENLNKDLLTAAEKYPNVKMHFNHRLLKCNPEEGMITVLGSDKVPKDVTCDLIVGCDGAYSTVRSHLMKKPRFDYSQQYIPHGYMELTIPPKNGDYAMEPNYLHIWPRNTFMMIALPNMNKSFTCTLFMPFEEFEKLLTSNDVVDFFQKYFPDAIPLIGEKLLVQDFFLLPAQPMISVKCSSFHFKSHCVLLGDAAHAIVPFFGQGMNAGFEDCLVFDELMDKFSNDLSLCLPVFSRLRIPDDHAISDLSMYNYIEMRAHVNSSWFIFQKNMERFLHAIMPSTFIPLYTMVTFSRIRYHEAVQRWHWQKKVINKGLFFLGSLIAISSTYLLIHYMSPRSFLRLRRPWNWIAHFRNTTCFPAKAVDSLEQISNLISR
Kynurenine 3-monooxygenase (Mus musculus, UniProt Q91WN4), sequence (Q91WN4 whole entry): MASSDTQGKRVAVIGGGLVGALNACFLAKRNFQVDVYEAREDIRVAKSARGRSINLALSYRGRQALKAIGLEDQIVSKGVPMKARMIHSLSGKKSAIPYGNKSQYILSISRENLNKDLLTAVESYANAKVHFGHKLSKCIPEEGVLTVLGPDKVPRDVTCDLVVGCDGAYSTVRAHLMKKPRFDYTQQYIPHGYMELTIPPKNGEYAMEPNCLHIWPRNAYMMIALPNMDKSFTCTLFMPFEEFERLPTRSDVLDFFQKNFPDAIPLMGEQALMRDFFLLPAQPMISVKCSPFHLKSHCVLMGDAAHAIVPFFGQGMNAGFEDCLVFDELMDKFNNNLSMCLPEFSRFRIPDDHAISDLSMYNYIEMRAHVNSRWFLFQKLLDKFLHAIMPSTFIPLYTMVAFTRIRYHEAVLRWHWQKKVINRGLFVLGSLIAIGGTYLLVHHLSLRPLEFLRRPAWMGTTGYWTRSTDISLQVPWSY

As for `COc1ccc(S(=O)(=O)Nc2nc(-c3cccc([N+](=O)[O-])c3)c(CN3CCCCC3)s2)cc1OC`, the IC50 (in general, the midpoint of a concentration-inhibition curve) in [1] is 4 µM. In data set [2], the half-life – broadly, the time in which the quantity being followed falls by half – at 10 µM is over 18 h. The AUC(0-inf) (in general, the area under the concentration-time curve extrapolated to infinity) in data set [3] came out at 5.2 µM·h. Also, the AUC (commonly the area under the concentration-time curve, a measure of exposure) in the data set with Mus musculus [4] was found to be 1.1 µM·h. Besides, the CLH in the data set on Liver is 220 µL/min/mg. The results for the AUC/dose with Mus musculus [5] and in the data set on Mus musculus [6] were 110 nM·kg·h/mg and 1000 nM·kg·h/mg, respectively. Besides, the Cmax (in general, the peak of the concentration-time curve) in data set [7] came to 1100 nM. In data set [8], the half-life at 5 µM is over 2.5 h. Further, the clearance (in general, the volume of plasma or blood freed of the substance per unit of time) in [9] is 31.7 mL/min/kg.

As to `COc1ccc(S(=O)(=O)Nc2nc(-c3cccc([N+](=O)[O-])c3)cs2)cc1OC`, the results for the Cmax in data set [10] and in [12] were 280 nM and 550 nM, respectively. For the same molecule, the Vd in data set [11] is 0.15 L/kg. In addition, in [13], the AUC(0-t) (as a rule, exposure summed from dosing to a finite time, without extrapolation to infinity) is 4.3 µM·h. Moreover, the half-life in data set [14] was 5.2 h. Also, the fraction unbound at 6 h in data set [15] and in data set [20] was under 0.01 in each case. The IC50 in data set [16] was at least 12 µM. In the data set on Mus musculus [17], this molecule came in with a Cmax/dose of 11000 nM. The molecule further showed a clearance in [18] of 0.3 mL/min/kg. The molecule further displayed an AUC(0-inf) in data set [19] of 550 µM·h.

The values above are taken from ChEMBL document CHEMBL3526063, “Metabolism and pharmacokinetics of JM6 in mice: JM6 is not a prodrug for Ro-61-8048” (Drug Metab Dispos, 2012).
